Test results taken from ChEMBL document CHEMBL1124996, “Synthesis of antimicrobial agents. 3. Syntheses and antibacterial activities of 7-(4-hydroxypiperazin-1-yl)quinolones” (J Med Chem, 1990).
≈ marks a conversion by molar mass, not a printed value.

Assays:
[1] = test system: Bacillus subtilis; assay: In vitro antibacterial activity against Bacillus subtilis ATCC 6633; type: functional
How it was run: (§1)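 MIC measured by 2-fold serial agar dilution. The growth medium is given as Mueller–Hinton agar in the text and as sensitivity test agar in the table footnote. Value reported in µg/mL.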

[2] = test system: Escherichia coli; assay: (§2) In vitro antibacterial activity against Escherichia coli NHJ JC-2; type: functional, escherichia colin; how it was run: as §1
[3] = test system: Klebsiella pneumoniae; assay: In vitro antibacterial activity against Klebsiella pneumoniae PCI-602; type: functional; how it was run: as §1
[4] = Acute toxicity on intravenous injection in mice; type: organism-based; settings: mouse, in vivo
How it was run: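 ddY male mice (20–25 g, five per group) given compound by intravenous injection. Compound was dissolved in 1 N NaOH, then brought up in phosphoric acid–saline buffer (pH 7.2). LD50 was determined 7 days later by the Weil method.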

[5] = Acute toxicity on oral administration in mice; type: organism-based; settings: mouse, in vivo
How it was run: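 ddY male mice (20–25 g, five per group) were dosed orally with a suspension in 0.5% sodium carboxymethylcellulose. LD50 was determined 7 days later by the Weil method.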

[6] = test system: Pseudomonas aeruginosa; assay: In vitro antibacterial activity against Pseudomonas aeruginosa IFO 3445; type: functional; how it was run: as §1
[7] = test system: Proteus vulgaris; assay: In vitro antibacterial activity against Proteus vulgaris OX-19; type: functional; how it was run: as §1
[8] = test system: Staphylococcus epidermidis; assay: In vitro antibacterial activity against Staphylococcus epidermidis IAM 1296; type: functional; how it was run: as §1
[9] = test system: Serratia marcescens; assay: (§3) In vitro antibacterial activity against Serratia; type: functional; how it was run: as §1
[10] = test system: Salmonella typhimurium; assay: In vitro antibacterial activity against Salmonella Typhimurium IID 971; type: functional, Salmonella enterica subsp. enterica serovar Typhimurium; settings: Salmonella enterica; how it was run: as §1
[11] = test system: Staphylococcus aureus; assay: In vitro antibacterial activity against […] aureus IID 803 -; type: functional; how it was run: as §1
[12] = test system: Staphylococcus aureus; assay: In vitro antibacterial activity against Staphylococcus aureus FDA 209P JC-1; type: functional; how it was run: as §1
[13] = test system: Escherichia coli; assay: In vitro antibacterial activity against Escherichia coli KC-14
[14] = test system: Escherichia coli; assay: In vivo antibacterial activity against Escherichia coli KC-14 (po); type: functional
How it was run: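 Oral protection test in mice infected with E. coli KC-14. Compound suspended in 0.5% sodium CMC and given orally 1 h after infection. ED50 (mg/kg) calculated from cumulative mortality on day 7 after infection by the shortened Weil method, with 95% confidence limits.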

[15] = test system: Staphylococcus aureus; assay: In vitro antibacterial activity against Staphylococcus aureus FDA […] JC-1; type: functional
How it was run: (§4)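 MIC by 2-fold agar dilution on sensitivity test agar (Mueller–Hinton agar per text), in µg/mL.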

[16] = test system: Escherichia coli; assay: as §2; type: functional, escherichia colin; how it was run: as §4; remark: listed apart in the source
[17] = test system: Serratia; assay: as §3; type: functional; how it was run: as §4
[18] = Concentration of liberated compound in serum after 60 min at the dose of 50 mg/kg (po).; type: functional, organism-based; set-up: dose 50 mg/kg
How it was run: (§5)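 ddY male mice (20–25 g, five per group) got 50 mg/kg orally as a 0.5% CMC suspension and were killed by bleeding at 30, 60, 120 or 240 min. Serum was taken after centrifugation at 3000 rpm, 20 min, 4 °C, and deproteinised with 5% aqueous trichloroacetic acid. The released parent quinolone was measured by HPLC with UV detection on an ODS column. Mean ± SE.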

[19] = Concentration of liberated compound in serum after 120 min at the dose of 50 mg/kg (po).; type: functional, organism-based; set-up: dose 50 mg/kg; how it was run: as §5
[20] = Concentration of liberated compound in serum after 240 min at the dose of 50 mg/kg (po).; type: functional, organism-based; set-up: dose 50 mg/kg; how it was run: as §5
[21] = Concentration of liberated compound in serum after 30 min at the dose of 50 mg/kg (po).; type: ADME, organism-based; set-up: dose 50 mg/kg; settings: in vivo, 0.5 h
How it was run: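 ddY male mice (20–25 g, five per group) given 50 mg/kg orally as a suspension in 0.5% CMC and killed by bleeding at 30 min. Serum was separated by centrifugation (3000 rpm, 20 min, 4 °C) and deproteinized with 5% aqueous trichloroacetic acid. Liberated NFLX was quantified by reversed-phase (ODS) HPLC with UV detection. Values are mean ± SE.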

Structure (SMILES)	MIC [1] [µg/mL]	MIC [3] [µg/mL]	LD50 [4] [mg/kg]	LD50 [5] [mg/kg]	MIC [6] [µg/mL]	MIC [7] [µg/mL]	MIC [8] [µg/mL]	MIC [9] [µg/mL]	MIC [10] [µg/mL]	MIC [11] [µg/mL]	MIC [13] [µg/mL]	ED50 [14] [mg/kg]	MIC [15] [µg/mL]	MIC [16] [µg/mL]	MIC [17] [µg/mL]	further results
CCn1cc(C(=O)O)c(=O)c2cc(F)c(N3CCN(O)CC3)cc21	0.2 (≈ 0.596 µM)	0.05 (≈ 0.149 µM)	> 500	> 4000	12.5 (≈ 37.3 µM)	0.05 (≈ 0.149 µM)	6.25 (≈ 18.6 µM)	3.13 (≈ 9.33 µM)	0.1 (≈ 0.298 µM)	1.56 (≈ 4.65 µM)	0.39 (≈ 1.16 µM)					MIC [2]: 1.56 µg/mL (≈ 4.65 µM); MIC [12]: 0.78 µg/mL (≈ 2.33 µM)
O=C(O)c1cn(C2CC2)c2cc(N3CCN(O)CC3)c(F)cc2c1=O	0.39 (≈ 1.12 µM)	0.025 (≈ 0.072 µM)		> 4000	1.56 (≈ 4.49 µM)	0.05 (≈ 0.144 µM)	1.56 (≈ 4.49 µM)	0.78 (≈ 2.25 µM)	0.025 (≈ 0.072 µM)	0.78 (≈ 2.25 µM)	0.025 (≈ 0.072 µM)	0.37	0.39 (≈ 1.12 µM)	0.1 (≈ 0.288 µM)		
O=C(O)c1cn(C2CC2)c2cc(N3CCNCC3)c(F)cc2c1=O [CIPROFLOXACIN]	0.39 (≈ 1.18 µM)	0.025 (≈ 0.0754 µM)			0.78 (≈ 2.35 µM)	0.05 (≈ 0.151 µM)	1.56 (≈ 4.71 µM)		0.025 (≈ 0.0754 µM)	0.78 (≈ 2.35 µM)	0.0125 (≈ 0.0377 µM)	0.84	0.39 (≈ 1.18 µM)		0.2 (≈ 0.604 µM)	
CCn1cc(C(=O)O)c(=O)c2cc(F)c(N3CCNCC3)cc21 [NORFLOXACIN]	0.39 (≈ 1.22 µM)	0.1 (≈ 0.313 µM)	314	> 4000	1.56 (≈ 4.89 µM)	0.1 (≈ 0.313 µM)	3.13 (≈ 9.8 µM)		0.05 (≈ 0.157 µM)	1.56 (≈ 4.89 µM)	0.2 (≈ 0.626 µM)		0.39 (≈ 1.22 µM)	0.2 (≈ 0.626 µM)	0.39 (≈ 1.22 µM)	Concentration [18]: 2.8 µg/mL; Concentration [19]: 1.09 µg/mL; Concentration [20]: 0.47 µg/mL; Concentration [21]: 4140 ng/mL
